PostGolgi ctrl = inhibits growth of the yeast control strain. efflux-deficient yeast background strain, growth absorbance A615, 16 h. inhibition, % at 10 µM. actives 5% (n = 98,000)
E coli WT exp = E. coli BW25113 growth inhibition, expanded screen; OD600 absorbance; growth inhibition, % at 100 µM; AID 710; actives 0.15% (n = 98,000);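 active means growth inhibition above about 50% at one test dose, limit read from the data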;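 further: growth measured after 20 h incubation at 37 °C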
tolC growth inh = growth inhibitors of E. coli BW25113 tolC mutant; OD615; growth inhibition, % at 10 µM (by protocol); actives 2.2% (n = 65,000);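 active means growth inhibition at or above a cutoff equal to the mean over every tested compound plus 3 SD, cut at about 60% in these data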;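 further: growth measured after 20 h incubation at 37 °C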
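Test system: tolC-deleted E. coli BW25113; medium: LB with kanamycin 50 µg/mL; compound: single-point testing at 10 µM; incubation: 20 h compound exposure of bacteria at 37 °C; signal: OD at 615 nm; evaluation: growth inhibition in percent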
PostGolgi yeast = growth inhibition of a yeast mutant, post-Golgi transport screen; post-Golgi transport phenotypic cell assay; AID 739; actives 0.9% (n = 98,000); inhibition, % at 10 µM;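 further: yeast cells grown in 1536-well plates; yeast grown about 18 h at 30C before absorbance read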
Hits are given with their value; 0 = inactive; - = no result given. Rows were chosen to be rich in hits. Some 6.3% of all compounds tested hit in one or more screens of this group. Unless noted, no stated cut-off is given here; in the data, active means inhibition above about 30%; inactive means the rest.

SMILES	PostGolgi ctrl	E coli WT exp	tolC growth inh	PostGolgi yeast
CCN(c1cccc(C(F)(F)F)c1)S(=O)(=O)c1ccc2c(c1)CCN2C(=O)C1CC1	0	0	69.3	0
CCOCCCNC(=O)Cc1c(C(=O)O)[nH]c2ccc(Cl)cc12	0	0	0	0
Cc1ccc(-c2cc(C(F)F)nc(NCC3CCCO3)n2)cc1 (stereo unspecified)	32.0	0	0	0
Cc1oc(-c2ccccc2F)nc1CSCC(=O)NCc1ccc2c(c1)OCO2	0	0	0	0
CCNc1nc(NC(C)C)nc(N(C#N)CCOc2ccc(Cl)cc2Cl)n1	39	0	75	0
CCOC(=O)c1cncc(C(=O)O)c1	0	0	-	0
c1ccc(-c2nc(NCC3CCCO3)c3oc4ccccc4c3n2)cc1 (stereo unspecified)	53.2	0	-	0
Cc1ccc(S(=O)(=O)N(Cc2cc3cc4c(cc3[nH]c2=O)OCCO4)CC2CCCO2)cc1 (stereo unspecified)	0	0	0	0
CC1CCN(c2nc(-c3ccncc3)nc3ccccc23)CC1	95	0	0	105
CCOc1ccccc1NC(=O)c1cc(CC(C)C)oc1C	0	0	75	0
CC(C)(C)C(=O)/C=c1\[nH]c(=O)/c(=C\c2ccc(C#N)cc2)s1	0	0	0	0
O=c1[nH]c(NCCCO)nc2c1C1(CCCC1)Cc1ccccc1-2	0	0	65	0
COc1ccc(N(CC(=O)NN=C2CCCCCCC2)S(=O)(=O)c2ccccc2)cc1	0	0	-	0
CCn1cc(C(=O)NC2CCCCC2C)c(=O)c2ccc(C)nc21 (stereo unspecified)	0	92.0	100.0	0
CCOC(=O)C1C(c2cccs2)NC(=O)N(C)C1(O)C(F)(F)F (stereo unspecified)	0	0	-	0
O=C(NCc1ccc(Cl)cc1Cl)c1ccccn1	0	0	0	0
Fc1ccc(-c2noc(C3CCN(Cc4cccnc4)CC3)n2)cc1	35	0	0	84
CCCCCc1nc2c(C#N)c(-c3ccc(Cl)cc3)ccn2n1	34	0	-	0
CCOC(=O)c1c(-c2ccc(C)o2)csc1NC(=O)CSc1ncn[nH]1	33.9	0	-	0
Cc1cccc(-c2c3c(=O)n(C)c(=O)n(C)c3cn2C2CCCCC2)c1	0	0	-	76
Cc1c(C(=O)OCC(C)C)[nH]c2c1C(=O)CC(c1cccs1)C2 (stereo unspecified)	0	0	-	0
COC(=O)CNC(=O)CSc1nc(N)cc(=O)[nH]1	31	0	-	0
CCn1c(Cc2cccs2)nnc1SCC(=O)Nc1ccc(OC)c(OC)c1	0	0	0	0
CC(C)CCn1c(Cl)nc2c1c(=O)n(C)c(=O)n2C	0	0	0	0
COC(=O)c1ccc(=O)n(Cc2ccc3c(c2)OCO3)c1	0	0	0	0
SMILES	PostGolgi ctrl	E coli WT exp	tolC growth inh	PostGolgi yeast
CC(=O)N(CCC(Cc1ccccc1)c1ccc2c(c1)OCO2)Cc1ccccc1F (stereo unspecified)	36.2	0	-	0
COC(=O)c1ccc(C(=O)OC)c(NC(=O)COC(=O)CC2CC3CCC2C3)c1 (stereo unspecified)	33	0	-	0
Cc1cc(/C=N/n2cnnc2)c(C)n1-c1ccc(OCc2ccccc2F)cc1	65	0	0	0
CCOC(=O)Cc1csc(NC(=O)c2cc3c(s2)CCCC3)n1	0	0	-	0
C=C(C)COc1ccc2c(C)c(CC(=O)OC)c(=O)oc2c1C	109	0	0	104
CCCCN(CC)S(=O)(=O)c1ccc(C(=O)Nc2nnc(-c3ccccc3Cl)o2)cc1	0	0	100.0	0
O=C1CCCC2=C1C(c1ccsc1)CC(=O)N2c1nnc(SCc2ccccc2)s1 (stereo unspecified)	37.3	0	-	0
O=C(Nc1nc(-c2ccccc2)cs1)C1CCCCN1S(=O)(=O)c1ccc(Cl)cc1 (stereo unspecified)	57	0	-	0
Cc1cccc(N2CCN(C(=O)n3ccnc3)CC2)c1C	0	0	0	0
CNc1nn(-c2cccc(Cl)c2)nc1N	0	0	0	0
CCCn1c(CN(C)Cc2ccccc2)nc2c1c(=O)n(C)c(=O)n2C	-	-	0	-
COC(=O)c1cccc(NC(=S)NCc2ccc(Cl)cc2)c1	44.6	0	-	0
CCN(CC)S(=O)(=O)c1ccc(C(=O)Nc2cc(C)cc(C)c2)cc1	0	0	-	0
Cc1cccc(N2CCN(C(=O)CCCSc3nc4ccccc4[nH]3)CC2)c1C	38.8	0	-	0
COc1ccc(N2CCN(Cc3cc(=O)oc4ccc(C)cc34)CC2)cc1	0	0	-	0
COc1cc(NC(=O)c2cc(CC(C)C)on2)c(OC)cc1Cl	0	0	67.9	0
CC1CCN(c2nc3ccccc3nc2C(C#N)S(=O)(=O)c2ccccc2)CC1 (stereo unspecified)	-	-	76.4	-
COc1cc2c(cc1NC(=O)CN1C(=O)NC3(CCc4ccccc43)C1=O)oc1ccccc12 (stereo unspecified)	38	0	0	0
CCN(CC)CCC(=O)Nc1ccc2c(c1)N(C(=O)CN(CC)CC)c1ccccc1CC2	0	0	-	0
CC(C)CC(c1nnnn1C1CCCCC1)N1CCN(c2ncccn2)CC1 (stereo unspecified)	83.5	0	0	53.0
CCn1c(SCC(=O)Nc2ccc3c(c2)oc2ccccc23)nnc1-c1ccc(N)cc1	0	0	-	42
COc1ccc(N(C(=O)c2ccccc2OC(C)=O)C(C)C2CC2)cc1 (stereo unspecified)	0	0	-	0
CCn1c(=O)c(=O)[nH]c2cc(C(=O)N3CCN(c4ccccc4F)CC3)ccc21	0	0	0	0
O=C1CCCC2=C1C(c1ccsc1)CC(=O)N2c1ccccc1 (stereo unspecified)	0	0	0	0
CCCCS(=O)(=O)/C=C\C=C/S(=O)(=O)CCCC	0	0	0	94.1
SMILES	PostGolgi ctrl	E coli WT exp	tolC growth inh	PostGolgi yeast
Cc1ccccc1N1CCN(c2ncnc3scc(-c4cccs4)c23)CC1	0	0	-	0
CCN(CC)Cc1nc2c(c(=O)[nH]1)C1(CCCCC1)Cc1ccccc1-2	32	0	0	0
CC(C)(C)S(=O)c1cccs1 (stereo unspecified)	0	0	-	0
Cc1cc(C)c2cc(CN(CC3CCCO3)S(=O)(=O)c3ccc4c(c3)OCCO4)c(=O)[nH]c2c1 (stereo unspecified)	0	0	67	0
COC(=O)C1=C(NC(=O)c2cccc(C)c2)CCS1	-	-	0	-
CCOC(=O)C1=C(C)N(Cc2ccccc2)C(=O)NC1c1ccc(OC)cc1 (stereo unspecified)	0	0	-	0
O=C(CSCc1cccc(Cl)c1)N/N=C/c1ccc(OCC(=O)N2CCCCC2)cc1	42	0	-	0
COc1cc(C)c(C)cc1S(=O)(=O)N1CCCCC1c1cccnc1 (stereo unspecified)	0	0	0	0
CC(=O)Nc1nonc1NC(=O)c1ccc(C(C)(C)C)cc1	0	0	-	0
CN(C)Cc1nc2c(c(=O)[nH]1)C(C)(C)Cc1ccccc1-2	0	0	-	0
O=C(COc1ccc(Cl)cc1Cl)NNC(=S)Nc1ccc(F)cc1	38	0	-	0
Cc1ccc(C2CC(C(F)(F)F)n3nc(C(=O)NCCN4CCOCC4)cc3N2)cc1 (stereo unspecified)	0	0	0	0
O=C(NC(=O)c1cccc(OC(F)(F)C(F)F)c1)OC1CCS(=O)(=O)C1 (stereo unspecified)	0	0	0	0
Cc1cc(C(=O)NCCC(c2ccccc2)c2ccccc2)c(C)o1	0	0	-	0
COc1ccc(NC2c3ccccc3C(=O)N2c2ccccn2)cc1Cl (stereo unspecified)	47	0	-	0
CC(C)(C)C1CCc2c(sc(N)c2C(N)=O)C1 (stereo unspecified)	0	0	0	0

Screening data deposited in PubChem BioAssay by SRMLSC.
